Source: PubChem (several laboratories)
Rows were chosen to be rich in hits. Some 2% of all compounds tested hit in one or more screens of this group.
UCH37 inh – inhibitors of human deubiquitinating enzyme UCH37; hit rate 0.33% among 330,000; AID 588478; inhibition, % (no concentration beside the values); Q9Y5K5; purified proteasome/UCH37, Ub-AMC cleavage fluorescence;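 active = mean inhibition over replicate wells above about 20%, limit read from the data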
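Test system – human UCH37 enzyme supplied as purified proteasome complex · Incubation – 30 min preincubation with enzyme, 25 min cleavage at room temperature · Detection – AMC fluorescence from Ub-AMC cleavage, excitation 355 nm, emission 460 nm · Benchmarks – no-proteasome wells (full inhibition) and compound-free wells (no inhibition)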
Apaf-1 inh – inhibitors of human Apaf-1 apoptosome; O14727; reconstituted apoptosome caspase-3 activity, DEVD-Rh110 fluorescence; inhibition, % at 20 µM; hit rate 0.71% among 330,000; AID 489030; active = inhibition of at least 40% at 20 µM
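Material: cell-free apoptosome with Apaf-1, procaspase-3 and caspase-9; Buffer or medium: Hepes pH 7.5 with detergent and BSA; Reagent: cytochrome c trigger plus (Z-DEVD)2-Rh110 caspase-3 substrate; Times: compound with Apaf-1, dATP, procaspase-3 30 min, then 50 min reaction, room temperature; Technique: Rh110 fluorescence intensity.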
PAD4 FP inh – inhibitors of human PAD4 | inhibition, % at 6.36 µM | hit rate 0.41% among 330,000 | recombinant PAD4, RCA probe fluorescence polarization;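 active = percent inhibition above a cutoff equal to the mean of all tested compounds plus 3 SD, cut at about 15% in these data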
PP5 inh – blocks human protein phosphatase 5 activity | inhibition, % at 6.7 µM | hit rate 0.18% among 320,000 | AID 1987 | purified PP5c, OMFP substrate fluorescence | P53041;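 active = inhibition above the campaign's mean inhibition across all tested compounds plus 3 SD, cut at about 9.5% in these data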
Target sequence (P53041 whole entry, looked up): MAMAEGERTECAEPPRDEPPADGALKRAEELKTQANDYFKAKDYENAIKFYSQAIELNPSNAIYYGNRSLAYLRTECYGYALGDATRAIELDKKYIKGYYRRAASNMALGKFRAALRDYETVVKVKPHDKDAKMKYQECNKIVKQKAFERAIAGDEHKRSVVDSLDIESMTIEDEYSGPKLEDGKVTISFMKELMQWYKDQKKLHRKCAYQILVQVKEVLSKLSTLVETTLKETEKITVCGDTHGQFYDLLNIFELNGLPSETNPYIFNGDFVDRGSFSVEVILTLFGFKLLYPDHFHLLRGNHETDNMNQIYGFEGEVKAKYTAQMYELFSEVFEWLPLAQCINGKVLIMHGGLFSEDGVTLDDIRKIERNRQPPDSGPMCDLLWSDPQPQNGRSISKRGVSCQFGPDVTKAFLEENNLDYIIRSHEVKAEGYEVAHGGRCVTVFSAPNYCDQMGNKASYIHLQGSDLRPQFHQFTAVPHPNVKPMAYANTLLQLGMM
CTSL1 counter – blocks F. hepatica cathepsin L1 in PFM18AAP counter-screen; inhibition, % at 5.96 µM; AID 1906; recombinant F. hepatica cathepsin L1, Z-Leu-Arg-MCA fluorescence; hit rate 0.49% among 300,000;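 active = inhibition above the mean of all tested compounds plus 3 SD, set per screening campaign, cut at about 17% in these data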
GSTO1 counter – GSTO1 inhibition, counter-screen for RBBP9 inhibitors. P78417. recombinant GSTO1, activity-based probe fluorescence polarization. inhibition, % at 5.96 µM. hit rate 1.1% among 300,000. AID 1974;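 active = inhibition above the campaign mean inhibition plus 3 SD, cut at about 35% in these data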
Apaf-1 inh conf – Apaf-1 inhibition, single-dose confirmed; shares compounds with Apaf-1 inh; reconstituted apoptosome, caspase-3 DEVD-Rh110 fluorescence; inhibition, % at 20 µM; hit rate 25% among 1,800;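 active = mean inhibition of at least 40% at 20 µM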
Rh110 quench – Rh110 signal interference in Apaf-1 inhibitor counter-screen; AID 504615; shares compounds with Apaf-1 inh; 1,800 tested, under 10 active; activation (fluorescence interference), % at 20 µM; Rh110 fluorescence interference, quenched caspase reaction;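 active = signal rise of 40% or more at 20 µM, treated as a fluorescence artifact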
Large screens that a line does not name were inactive (follow-up assays come after a bar, where shown).

CN(C)C(C(=O)NC1CCCCC1)c1ccc(Cl)cc1 (configuration not stated)	none
CCOC(=O)NN=C(C)c1ccc(C)c([N+](=O)[O-])c1	none (no result: Apaf-1 inh, PAD4 FP inh, PP5 inh, CTSL1 counter, GSTO1 counter)
Cc1nnc(SCc2cc(=O)[nH]c(N=C(N)Nc3ccccc3)n2)s1	none (no result: Apaf-1 inh, PAD4 FP inh, PP5 inh, CTSL1 counter, GSTO1 counter)
CC(=NO)C(C)(C)Nc1ccccc1F	none (no result: Apaf-1 inh, PAD4 FP inh, PP5 inh, CTSL1 counter, GSTO1 counter)
CC(SCc1ccccc1)C(=O)NN=Cc1ccc(OCC(=O)NCc2ccco2)cc1 (configuration not stated)	none (no result: Apaf-1 inh, PAD4 FP inh, PP5 inh, CTSL1 counter, GSTO1 counter)
CN(C)CCCN(C(=O)c1ccc(S(=O)(=O)N2CCCC2)cc1)c1nc2ccc(Br)cc2s1	Apaf-1 inh 53 | Apaf-1 inh conf inactive | Rh110 quench inactive
Cc1nc(-c2ccc(F)cc2)c(CC(=O)N2CCN(S(=O)(=O)c3ccccc3Br)CC2)s1	none | Apaf-1 inh conf inactive | Rh110 quench inactive
O=C1c2ccccc2-c2nnc(-c3ccccc3)cc21	Apaf-1 inh 71.3 | Apaf-1 inh conf inactive | Rh110 quench inactive
CC(C)N=c1scc(-c2cccs2)n1N=Cc1ccc(O)c(O)c1O	none (no result: Apaf-1 inh, PAD4 FP inh, PP5 inh, CTSL1 counter, GSTO1 counter)
CN(C)CCCN(C(=O)c1ccc(S(=O)(=O)N2CCCCC2)cc1)c1nc2cc3c(cc2s1)OCO3	Apaf-1 inh 42 | Apaf-1 inh conf inactive | Rh110 quench inactive
O=C(NCc1ccccc1)C1(C(F)(F)F)C/C(=C/CCO)CCCO1 (configuration not stated)	none
COc1ccc(C(CCN2CCOCC2)c2c(OC)cc(OC)c3c(-c4ccccc4)cc(=O)oc23)cc1 (configuration not stated)	Apaf-1 inh 53 (no result: PP5 inh, CTSL1 counter, GSTO1 counter) | Apaf-1 inh conf inactive | Rh110 quench inactive
CN(C)CCCN(C(=O)c1ccc(C(=O)c2ccccc2)cc1)c1nc2cc3c(cc2s1)OCO3	Apaf-1 inh 60 | Apaf-1 inh conf inactive | Rh110 quench inactive
Cc1ccc(NC(=O)C[n+]2ccn(C3=C([O-])c4ccccc4C3=O)c2)cc1	none
COc1ccc(NS(=O)(=O)c2cccc(C(=O)NN=Cc3c(F)c(F)c(F)c(F)c3F)c2)cc1	none (no result: Apaf-1 inh, PAD4 FP inh, PP5 inh, CTSL1 counter, GSTO1 counter)
COCCNC(=O)CN1C(=O)NC2(CCOc3ccccc32)C1=O (configuration not stated)	Apaf-1 inh 46 | Apaf-1 inh conf inactive | Rh110 quench inactive
Nc1c(C(=O)NCc2ccc(F)cc2)c2nc3ccccc3nc2n1CCCN1CCOCC1	Apaf-1 inh 59 | Apaf-1 inh conf inactive | Rh110 quench inactive
COc1cccc(C=NNC(=O)C[n+]2ccccc2)c1OC	none (no result: Apaf-1 inh, PAD4 FP inh, PP5 inh, CTSL1 counter, GSTO1 counter)
CCCCCCNC(=O)N[C@@H](C(=O)NCCC[C@H]1CN2C(=NC[C@@H]2Cc2ccccc2)N1CCc1cccc(OC)c1)C(C)C	Apaf-1 inh 53.7 | Apaf-1 inh conf inactive | Rh110 quench inactive
COc1ccc(C(CCN2CCCC(C)C2)c2c(OC)cc(OC)c3c(-c4ccccc4)cc(=O)oc23)cc1 (configuration not stated)	Apaf-1 inh 54 | Apaf-1 inh conf inactive | Rh110 quench inactive
Cc1ccc(OCC(=O)NN=Cc2ccncc2)cc1	none (no result: Apaf-1 inh, PAD4 FP inh, PP5 inh, CTSL1 counter, GSTO1 counter)
CCOc1cccc2sc(N(CCCN(C)C)C(=O)c3ccc(S(=O)(=O)N4CCc5ccccc5C4)cc3)nc12	Apaf-1 inh 62 | Apaf-1 inh conf inactive | Rh110 quench inactive
CN(C)CCCN1c2ccccc2Sc2ccc(C(F)(F)F)cc21	Apaf-1 inh 42.9 | Apaf-1 inh conf inactive | Rh110 quench inactive
O=C(CCC1CCCCC1)NCCN1C2=NC[C@@H](Cc3ccccc3)N2C[C@H]1Cc1ccc(O)cc1	Apaf-1 inh 45.1 | Apaf-1 inh conf inactive | Rh110 quench inactive
